# Tests used:
# Adenosine receptor A1 = target: T1, Adenosine receptor A1 (Rattus norvegicus, UniProt P25099); experiment: Binding affinity at rat brain Adenosine A1 receptor
# T1 sequence (P25099 whole entry): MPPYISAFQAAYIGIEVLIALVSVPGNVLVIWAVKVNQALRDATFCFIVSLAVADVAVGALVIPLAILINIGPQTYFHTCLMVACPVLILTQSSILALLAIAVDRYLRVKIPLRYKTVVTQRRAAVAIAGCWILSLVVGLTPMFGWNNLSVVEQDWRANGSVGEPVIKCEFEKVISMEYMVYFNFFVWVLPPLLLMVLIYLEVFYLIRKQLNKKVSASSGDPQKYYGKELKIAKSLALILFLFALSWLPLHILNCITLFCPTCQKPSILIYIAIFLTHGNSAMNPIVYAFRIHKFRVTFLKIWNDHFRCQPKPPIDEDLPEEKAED
# Method in brief: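 Rat cerebral cortex membranes labelled with [3H]R-PIA. Adenosine deaminase 3 units/mL present during membrane preparation, during a 30 min preincubation at 30 °C and during incubation. Filtration on GF/B filters. At least five competitor concentrations spanning 3 log units. […] Three independent experiments in duplicate.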
# Adenosine receptor A3 [1] = target: T2, Adenosine receptor A3 (Rattus norvegicus, UniProt P28647); experiment: Binding affinity at rat adenosine A3 receptor in CHO cells; type: cell-based
# T2 sequence (P28647 whole entry): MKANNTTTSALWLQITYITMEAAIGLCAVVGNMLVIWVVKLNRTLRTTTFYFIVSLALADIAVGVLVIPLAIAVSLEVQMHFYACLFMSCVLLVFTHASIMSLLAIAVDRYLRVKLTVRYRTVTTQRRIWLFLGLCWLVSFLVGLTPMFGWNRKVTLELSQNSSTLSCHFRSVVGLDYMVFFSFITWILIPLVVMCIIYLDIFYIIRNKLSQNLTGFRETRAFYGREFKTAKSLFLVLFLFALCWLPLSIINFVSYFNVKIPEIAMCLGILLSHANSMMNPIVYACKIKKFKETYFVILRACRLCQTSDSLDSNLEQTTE
# Adenosine receptor A3 [2] = target: Adenosine receptor A3 (Homo sapiens, UniProt P0DMS8, H272E); experiment: Binding affinity at Mutant (H272E) human adenosine A3 receptor expressed in COS-7 cells; type: cell-based
# Adenosine receptor A3 [3] = target: T3, Adenosine receptor A3 (Homo sapiens, UniProt P0DMS8); experiment: Binding affinity at wild-type Adenosine A3 receptor expressed in COS-7 cells; type: cell-based
# T3 sequence (P0DMS8 whole entry): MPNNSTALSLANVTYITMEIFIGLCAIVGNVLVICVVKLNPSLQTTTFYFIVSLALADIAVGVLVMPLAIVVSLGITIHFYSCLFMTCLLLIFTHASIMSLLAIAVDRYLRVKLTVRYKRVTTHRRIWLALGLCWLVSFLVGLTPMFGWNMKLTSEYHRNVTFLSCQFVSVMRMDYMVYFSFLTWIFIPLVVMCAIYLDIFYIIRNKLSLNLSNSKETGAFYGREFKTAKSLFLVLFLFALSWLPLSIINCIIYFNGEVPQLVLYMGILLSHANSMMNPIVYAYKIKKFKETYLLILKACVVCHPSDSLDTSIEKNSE
# Adenosine receptor A3 [4] = target: T2, Adenosine receptor A3; experiment: Binding affinity at rat adenosine A3 receptor in RBL-2H3 cells; type: cell-based
# Method in brief: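 Rat A3 receptors endogenously expressed in RBL-2H3 cells; displacement of [125I]AB-MECA at 1 nM in 50 mM Tris, 10 mM Mg2+, 1 mM EDTA, pH 8.0. Nonspecific binding defined with 100 μM R-PIA. Filtration on GF/B filters. At least five competitor concentrations. IC50 by nonlinear regression, converted to Ki by Cheng–Prusoff (Kd 1.46 nM). Three independent experiments in duplicate.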
# Chain of Adenosine receptor A3 (Homo sapiens, UniProt P0DMS8, H272E) (P0DMS8 whole entry H272E): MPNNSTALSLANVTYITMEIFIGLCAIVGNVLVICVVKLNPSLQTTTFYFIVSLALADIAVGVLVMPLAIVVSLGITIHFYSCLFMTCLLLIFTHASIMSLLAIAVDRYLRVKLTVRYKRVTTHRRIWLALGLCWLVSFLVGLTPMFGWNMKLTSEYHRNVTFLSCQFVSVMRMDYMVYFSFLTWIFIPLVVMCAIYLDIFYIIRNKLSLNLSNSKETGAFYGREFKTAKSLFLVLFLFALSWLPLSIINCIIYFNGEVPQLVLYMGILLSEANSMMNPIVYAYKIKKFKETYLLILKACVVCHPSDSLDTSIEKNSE
SMILES,Ki (Adenosine receptor A1),Ki (Adenosine receptor A3 [1]),Ki (Adenosine receptor A3 [2]),Ki (Adenosine receptor A3 [3]),Ki (Adenosine receptor A3 [4])
NCCNC(=O)[C@H]1O[C@@H](n2cnc3c(N)ncnc32)[C@H](O)[C@@H]1O,> 10 µM,14.7 µM,–,–,–
N[C@H]1[C@@H](O)[C@H](n2cnc3c(NCc4cccc(I)c4)ncnc32)O[C@@H]1CO,8.1 µM,–,0.32 µM,0.87 µM,–
N[C@@H]1[C@@H](O)[C@H](n2cnc3c(NC4CCCC4)ncnc32)O[C@@H]1CO,> 10 µM,–,0.00019 µM,0.00054 µM,> 10 µM
Nc1ncnc2c1ncn2[C@@H]1O[C@H](CO)[C@@H](O)[C@H]1N,> 10 µM,–,0.301 µM,1000 µM,> 10 µM
Nc1nc(Cl)nc2c1ncn2[C@@H]1O[C@H](CO)[C@@H](O)[C@H]1O,–,–,11.6 µM,0.65 µM,–
NC[C@H]1O[C@@H](n2cnc3c(N)ncnc32)[C@H](O)[C@@H]1O,> 10 µM,–,0.425 µM,1000 µM,> 10 µM
Nc1ncnc2c1ncn2[C@@H]1O[C@H](CO)[C@@H](N)[C@H]1O,> 10 µM,–,0.075 µM,0.442 µM,84 µM
N=C(N)N[C@H]1[C@@H](O)[C@H](n2cnc3c(N)ncnc32)O[C@@H]1CO,> 10 µM,–,0.0333 µM,0.13 µM,–
CNC(=O)[C@@H]1C[C@H](N)[C@H](n2cnc3c(NCc4cccc(I)c4)nc(Cl)nc32)O1,6.69 µM,3.4 µM,0.0023 µM,0.0046 µM,–
Nc1nc2ccc(Cl)cc2c2nc(-c3ccco3)nn12 [CGS-15943],–,–,3.26 µM,0.253 µM,–

# From ChEMBL document CHEMBL1134644 (J Med Chem, 2001)
